Source: ChEMBL document CHEMBL1130178, “Synthesis and evaluation of novel fluorinated methotrexate derivatives for application to rheumatoid arthritis treatment” (J Med Chem, 1997)
Converted amounts (≈) assume the structure as drawn.

Key:
Rattus norvegicus = organism: Rattus norvegicus; assay: Effect on RA model was examined using adjuvant arthritis in rats.; type: functional
Procedure, shortened: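 Female Lewis rats (7 weeks, 140–160 g) sensitized by s.c. injection into left hind paw of liquid paraffin containing 0.5 mg Mycobacterium butyricum. 0.6% suspension in arabic gum given orally 5 days/week from day 1 (12 doses). Uninjected paw volume measured by plethysmometer until day 17; ED50 from inhibition versus vehicle control.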

Mus musculus [1] = assay: secondary antibody response in mice at 2.5 mg/kg; type: functional
Procedure, shortened: (§1)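 Female BDF1 mice (6 weeks old) immunized i.v. with 1 × 10^5 SRBC on days 0, 7 and 14; sodium salt in water given orally 5 days/week from day 0 (15 doses). Serum taken day 20; hemagglutination titer by serial two-fold dilution with 1% SRBC, 14 h at 25 °C, read visually; mean log2 titer ± SD.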

Mus musculus [2] = assay: secondary antibody response in mice at 0.625 mg/kg; type: functional; procedure, shortened: as §1
T-cell [3] = assay: Inhibitory activity against Con A-stimulated Tcell proliferation.; type: functional, cell-based, Mus musculus
Procedure, shortened: (§2)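 Mouse spleen cells stimulated with mitogen, concanavalin A for T cells or lipopolysaccharide for B cells; inhibition of proliferative response measured, IC50 in ng/mL.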

[4] = Inhibitory activity against LPS-stimulated B cell proliferation.; type: functional, cell-based, Mus musculus; procedure, shortened: as §2
[5] = Safety index = Ratio of lethal dose / suppressive dose value; type: toxicity; conditions: for selectivity ratio: read-out: Safety index
Procedure, shortened: (§3)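 Female BDF1 mice (6 weeks old) were immunized iv with 1 × 10^8 SRBC, then given the test compound's sodium salt in water per os on days 1–3. Serum was taken on day 7 and serially two-fold diluted in PBS with 5 × 10^-5 M 2-mercaptoethanol. 1% SRBC was added, plates were held 14 h at 25 °C, and hemagglutination titer was read visually. Lethal dose is the dose (mg/kg) at which one mouse died; index = lethal dose / dose giving 75% suppression.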

EL4 = assay: Inhibitory growth of EL4 thymoma cell line from C57BL/6 mice; type: functional, cell-based; conditions: Mus musculus
Procedure, shortened: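 EL4 thymoma cells (C57BL/6 origin), 4 × 10^4 per well, exposed to compound in DMSO at final 0–50 μg/mL for 1 day at 37 °C, 5% CO2, humidified air; proliferation then measured.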

Mus musculus [6] = organism: Mus musculus; assay: Compound dose suppressing antibody production by 75% in mice; type: functional
Procedure, shortened: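 Female BDF1 mice (6 weeks old) immunized i.v. with 1 × 10^8 SRBC; sodium salt dissolved in water given orally days 1–3. Serum taken day 7; two-fold serial dilutions in PBS with 5 × 10^-5 M 2-mercaptoethanol mixed with 1% SRBC, 14 h at 25 °C; hemagglutination titer read visually. Dose giving 75% suppression, mg/kg.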

[7] = Ratio of LD50 / ED50 value against adjuvant arthritis in rats.; type: functional
Procedure, shortened: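 Female Lewis rats (7 weeks, 140–160 g) sensitized by subcutaneous injection into left hind paw of 0.05 mL liquid paraffin containing 0.5 mg Mycobacterium butyricum. Compound given orally as 0.6% suspension in arabic gum, five days a week from day 1 (12 days total). Uninjected paw volume measured by plethysmometer until day 17; inhibition versus vehicle control gives ED50; index is LD50/ED50.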

Mus musculus [8] = assay: secondary antibody response in mice at 1.25 mg/kg; type: functional; procedure, shortened: as §1
[9] = Lethal dose in rats.; type: toxicity; conditions: rat, in vivo
[10] = Compound dose causing lethality in mice; type: toxicity; conditions: mouse, in vivo; procedure, shortened: as §3
T-cell [11] = assay: Inhibitory activity against Con A-stimulated T cell proliferation.; type: functional, cell-based; conditions: Mus musculus; procedure, shortened: as §2
[12] = Rattus norvegicus, read-out: ED50
[13] = Mus musculus, T-cell, read-out: IC50

Row | SMILES | ED50 (Rattus norvegicus; [12]) | IC50 (T-cell [3]; [13]) | IC50 [4] | selectivity ratio [5] | IC50 (EL4) | Suppressive dose (Mus musculus [6]) | Ratio [7] | LD50 ([9]; read-out: LD50) | Lethal dose [10] | IC50 (T-cell [3]; t-cell) | Safety index [5] | other results
1 | Nc1nc(N)c2nc(CNc3ccc(C(=O)N[C@@H](CC(F)C(=O)O)C(=O)O)cc3F)cnc2n1 (stereo partly drawn) | 0.62 mg/kg | 9.4 ng/mL (≈ 0.0197 µM) | 22.7 ng/mL (≈ 0.0476 µM) | 160 | > 100 µM | 1.25 mg/kg | 46.8 | 29 mg/kg | 200 mg/kg | – | – | Log2 (Mus musculus [1]): 5.2; Log2 (Mus musculus [2]): 6.2; Log2 (Mus musculus [8]): 6.8
2 | Nc1nc(N)c2nc(CNc3ccc(C(=O)N[C@@H](CC(F)C(=O)O)C(=O)O)cc3Br)cnc2n1 (stereo partly drawn) | 0.43 mg/kg | 2.1 ng/mL (≈ 0.00391 µM) | 8.2 ng/mL (≈ 0.0153 µM) | > 80 | > 100 µM | 5 mg/kg | 46.5 | 20 mg/kg | > 200 mg/kg | – | – | –
3 | Nc1nc(N)c2nc(CNc3ccc(C(=O)N[C@@H](CC(F)C(=O)O)C(=O)O)cc3Cl)cnc2n1 (stereo partly drawn) | – | 4.3 ng/mL (≈ 0.00872 µM) | 11.8 ng/mL (≈ 0.0239 µM) | 100 | > 100 µM | 0.8 mg/kg | – | – | 80 mg/kg | – | – | –
4 | CN(Cc1cnc2nc(N)nc(N)c2n1)c1ccc(C(=O)N[C@@H](CC(F)C(=O)O)C(=O)O)cc1 (stereo in doubt; 2ie) | – | – | 21 ng/mL (≈ 0.0445 µM) | 12 | – | 50 mg/kg | – | – | 600 mg/kg | 25.9 ng/mL (≈ 0.0548 µM) | – | –
5 | CN(Cc1cnc2nc(N)nc(N)c2n1)c1ccc(C(=O)N[C@@H](CC(F)C(=O)O)C(=O)O)cc1 (stereo in doubt; 2it) | – | – | 61.5 ng/mL (≈ 0.13 µM) | – | > 100 µM | >400 mg/kg | – | – | – | 64.6 ng/mL (≈ 0.137 µM) | – | –
6 | Nc1nc(N)c2nc(CNc3ccc(C(=O)N[C@@H](CC(F)C(=O)O)C(=O)O)cc3C(F)(F)F)cnc2n1 (stereo in doubt; 2ve) | – | – | 14.3 ng/mL (≈ 0.0272 µM) | – | – | – | – | – | – | 8 ng/mL (≈ 0.0152 µM) | – | –
7 | Nc1nc(N)c2nc(CNc3ccc(C(=O)N[C@@H](CC(F)C(=O)O)C(=O)O)cc3C(F)(F)F)cnc2n1 (stereo in doubt; 2vt) | – | – | 19.5 ng/mL (≈ 0.037 µM) | – | > 100 µM | 5 mg/kg | – | – | – | 16.8 ng/mL (≈ 0.0319 µM) | – | –
8 | CCc1cc(C(=O)N[C@@H](CC(F)C(=O)O)C(=O)O)ccc1NCc1cnc2nc(N)nc(N)c2n1 (stereo in doubt; form 1) | 0.8 mg/kg | 3.8 ng/mL (≈ 0.00781 µM) | 9.7 ng/mL (≈ 0.0199 µM) | 160 | > 100 µM | 1.25 mg/kg | 25 | 20 mg/kg | 100 mg/kg | – | – | Log2 (Mus musculus [1]; 2.5 mg/kg): 3.2; Log2 (Mus musculus [2]; 0.625 mg/kg): 4.8; Log2 (Mus musculus [8]; 1.25 mg/kg): 3.8
9 | CCCc1cc(C(=O)N[C@@H](CC(F)C(=O)O)C(=O)O)ccc1NCc1cnc2nc(N)nc(N)c2n1 (stereo in doubt; form 1) | – | 5.3 ng/mL (≈ 0.0106 µM) | 22.2 ng/mL (≈ 0.0444 µM) | – | > 100 µM | 10 mg/kg | – | – | 200 mg/kg | – | 40 | –
10 | Cc1cc(C(=O)N[C@@H](CC(F)C(=O)O)C(=O)O)sc1N(C)Cc1cnc2nc(N)nc(N)c2n1 (stereo in doubt; form 1) | – | – | 14.9 ng/mL (≈ 0.0303 µM) | – | > 100 µM | 10 mg/kg | – | – | > 180 mg/kg | 11.5 ng/mL (≈ 0.0234 µM) | > 18 | –
11 | Cc1cc(C(=O)N[C@@H](CC(F)C(=O)O)C(=O)O)ccc1NCc1cnc2nc(N)nc(N)c2n1 (stereo in doubt; form 1) | – | 7.8 ng/mL (≈ 0.0165 µM) | 9.9 ng/mL (≈ 0.021 µM) | 40 | > 100 µM | 0.31 mg/kg | – | – | 12.5 mg/kg | – | – | –
12 | CCc1cc(C(=O)N[C@@H](CC(F)C(=O)O)C(=O)O)ccc1NCc1cnc2nc(N)nc(N)c2n1 (stereo in doubt; form 2) | – | – | 9.2 ng/mL (≈ 0.0189 µM) | – | – | 2.5 mg/kg | 12.2 | – | 150 mg/kg | 3.2 ng/mL (≈ 0.00658 µM) | 120 | ED50 (Rattus norvegicus): 0.89 mg/kg; Log2 (Mus musculus [1]; 2.5 mg/kg): 4.6; Log2 (Mus musculus [2]; 0.625 mg/kg): 5.4; Log2 (Mus musculus [8]; 1.25 mg/kg): 5.2; LD50 [9]: 10.9 mg/kg
13 | Cc1cc(C(=O)N[C@@H](CC(F)C(=O)O)C(=O)O)sc1N(C)Cc1cnc2nc(N)nc(N)c2n1 (stereo in doubt; form 2) | 0.8 mg/kg | – | 5.1 ng/mL (≈ 0.0104 µM) | – | – | 5 mg/kg | 57.5 | 46 mg/kg | 150 mg/kg | 3.8 ng/mL (≈ 0.00772 µM) | 60 | –
14 | Cc1cc(C(=O)N[C@@H](CC(F)C(=O)O)C(=O)O)ccc1NCc1cnc2nc(N)nc(N)c2n1 (stereo in doubt; form 2) | – | – | 16.5 ng/mL (≈ 0.0349 µM) | – | – | 1.25 mg/kg | – | – | 100 mg/kg | 10.7 ng/mL (≈ 0.0226 µM) | 80 | –
15 | CN(Cc1cnc2nc(N)nc(N)c2n1)c1ccc(C(=O)N[C@@H](CCC(=O)O)C(=O)O)cc1 [METHOTREXATE] | 0.058 mg/kg | – | 12.5 ng/mL (≈ 0.0275 µM) | 64 | 1.57 µM | 0.625 mg/kg | – | 0.82 mg/kg | 40 mg/kg | – | – | Log2 (Mus musculus [1]): 4; Log2 (Mus musculus [2]): 5.4; IC50 (T-cell [11]): 6.1 ng/mL (≈ 0.0134 µM); Safety index [7]: 14.1; Log2 (Mus musculus [8]): 4.2
